Measurements published in ChEMBL document CHEMBL1149231, “2,5-Dihydropyrazolo[4,3-c]pyridin-3-ones: functionally selective benzodiazepine binding site ligands on the GABAA receptor” (Bioorg Med Chem Lett, 2004).

Legend:
Type in all cases: cell-based
[1] = molecular target: T1, GABA-A receptor; alpha-3/beta-3/gamma-2 (Homo sapiens) (UniProt P18507+P28472+P34903); test: Efficacy was determined against Gamma-aminobutyric acid A receptor, alpha 3 expressed in Xenopus oocytes; conditions: Oocyte
In short: (§1)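 Cloned human α1β3γ2, α2β3γ2 or α3β3γ2 receptors transiently expressed in Xenopus oocytes; two-electrode voltage clamp; modulation of GABA EC20 current by a single test-compound concentration (nM, given per value); means ± SEM, n = 3-7.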

[2] = molecular target: T2, GABA-A receptor; alpha-3/beta-3/gamma-2 (Homo sapiens, UniProt P18507+P28472+P34903); test: In vitro binding affinity against Gamma-aminobutyric acid A receptor, alpha 3 expressed in L(tk) cells by displacement of [3H]Ro-151788
T2 sequence (P18507 whole entry): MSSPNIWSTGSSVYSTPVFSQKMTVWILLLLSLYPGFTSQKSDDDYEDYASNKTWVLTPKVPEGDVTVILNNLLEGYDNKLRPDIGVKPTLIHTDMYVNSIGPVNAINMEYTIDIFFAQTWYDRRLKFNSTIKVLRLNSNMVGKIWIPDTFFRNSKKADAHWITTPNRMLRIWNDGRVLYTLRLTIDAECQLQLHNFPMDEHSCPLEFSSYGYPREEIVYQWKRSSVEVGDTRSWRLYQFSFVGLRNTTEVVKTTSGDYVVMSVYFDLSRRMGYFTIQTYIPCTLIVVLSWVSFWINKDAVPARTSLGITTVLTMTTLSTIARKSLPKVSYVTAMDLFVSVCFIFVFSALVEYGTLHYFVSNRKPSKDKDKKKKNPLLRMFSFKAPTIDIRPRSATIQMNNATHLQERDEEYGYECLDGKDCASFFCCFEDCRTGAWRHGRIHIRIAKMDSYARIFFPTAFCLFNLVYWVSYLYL
T2 sequence (P28472 whole entry): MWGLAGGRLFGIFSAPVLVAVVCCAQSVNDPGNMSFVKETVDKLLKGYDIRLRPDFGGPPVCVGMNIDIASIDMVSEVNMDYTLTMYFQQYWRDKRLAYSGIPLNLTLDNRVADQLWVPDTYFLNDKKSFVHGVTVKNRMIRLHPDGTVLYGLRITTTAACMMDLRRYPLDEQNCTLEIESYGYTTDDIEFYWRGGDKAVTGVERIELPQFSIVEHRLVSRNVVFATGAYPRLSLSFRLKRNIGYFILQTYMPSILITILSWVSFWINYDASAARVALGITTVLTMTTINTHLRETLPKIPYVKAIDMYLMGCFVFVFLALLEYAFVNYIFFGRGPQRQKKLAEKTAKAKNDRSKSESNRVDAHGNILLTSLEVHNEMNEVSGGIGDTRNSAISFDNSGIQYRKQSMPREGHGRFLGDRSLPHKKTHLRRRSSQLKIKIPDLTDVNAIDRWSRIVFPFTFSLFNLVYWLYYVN
T2 sequence (P34903 whole entry): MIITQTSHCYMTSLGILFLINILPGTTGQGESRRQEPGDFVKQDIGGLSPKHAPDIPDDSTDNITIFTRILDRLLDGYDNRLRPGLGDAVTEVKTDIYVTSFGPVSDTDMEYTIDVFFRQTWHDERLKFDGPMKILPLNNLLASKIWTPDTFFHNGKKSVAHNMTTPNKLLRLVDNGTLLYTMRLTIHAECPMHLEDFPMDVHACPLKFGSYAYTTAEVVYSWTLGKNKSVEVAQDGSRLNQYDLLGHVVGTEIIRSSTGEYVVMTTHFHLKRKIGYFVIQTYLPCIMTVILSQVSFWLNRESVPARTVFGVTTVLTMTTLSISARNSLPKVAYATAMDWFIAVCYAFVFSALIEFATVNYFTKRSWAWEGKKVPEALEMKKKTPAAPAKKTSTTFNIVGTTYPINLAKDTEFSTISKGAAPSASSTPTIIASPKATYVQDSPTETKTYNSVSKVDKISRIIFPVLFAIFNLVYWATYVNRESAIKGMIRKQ
In short: (§2)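 Binding to cloned human α1β3γ2, α2β3γ2 or α3β3γ2 receptors stably expressed in L(tk-) cells, measured as displacement of [3H]Ro15-1788; means ± SEM, n = 3-7.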

[3] = molecular target: T3, GABA-A receptor; alpha-1/beta-3/gamma-2 (Homo sapiens, UniProt P14867+P18507+P28472); test: In vitro binding affinity against gamma-aminobutyric acid A receptor, alpha 1 expressed in L(tk) cells by displacement of [3H]Ro-151788; in short: as §2
T3 sequence (P14867 whole entry): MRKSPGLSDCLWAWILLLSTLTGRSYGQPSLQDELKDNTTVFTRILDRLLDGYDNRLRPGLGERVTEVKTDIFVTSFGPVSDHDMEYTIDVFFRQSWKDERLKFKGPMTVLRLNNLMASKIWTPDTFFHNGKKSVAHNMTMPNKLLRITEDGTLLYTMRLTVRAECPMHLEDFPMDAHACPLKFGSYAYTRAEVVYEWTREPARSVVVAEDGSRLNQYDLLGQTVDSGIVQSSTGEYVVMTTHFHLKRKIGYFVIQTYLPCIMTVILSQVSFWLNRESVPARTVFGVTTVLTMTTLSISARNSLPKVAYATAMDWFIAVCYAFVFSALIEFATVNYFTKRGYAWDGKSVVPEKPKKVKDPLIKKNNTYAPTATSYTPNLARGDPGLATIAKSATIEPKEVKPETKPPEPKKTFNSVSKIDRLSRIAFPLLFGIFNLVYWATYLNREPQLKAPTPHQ
T3 sequence (P18507 whole entry): T2 sequence (P18507 whole entry)
T3 sequence (P28472 whole entry): T2 sequence (P28472 whole entry)

[4] = molecular target: T4, GABA-A receptor; alpha-1/beta-3/gamma-2 (Homo sapiens) (UniProt P14867+P18507+P28472); test: Efficacy was determined against gamma-aminobutyric acid A receptor, alpha 1 expressed in Xenopus oocytes; conditions: Oocyte; in short: as §1
[5] = molecular target: T5, GABA-A receptor; alpha-2/beta-3/gamma-2 (Homo sapiens) (UniProt P18507+P28472+P47869); test: Efficacy against human GABA-A receptor alpha-2-beta-3-gamma-2 subunits expressed in L(tk-) cells by whole-cell patch-clamp
In short: (§3)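 Whole-cell patch-clamp of L(tk-) cells stably expressing cloned human α1β3γ2, α2β3γ2 or α3β3γ2 receptors; full concentration-effect curves built; means ± SEM, n = 3-7.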

[6] = molecular target: T5, GABA-A receptor; alpha-2/beta-3/gamma-2 (Homo sapiens); test: Efficacy relative to GABA EC20 against human GABA-A receptor alpha-2-beta-3-gamma-2 subunits expressed in Xenopus oocytes; conditions: Oocyte; in short: as §1
[7] = molecular target: T1, GABA-A receptor; alpha-3/beta-3/gamma-2 (Homo sapiens); test: Efficacy against human GABA-A receptor alpha-3-beta-3-gamma-2 subunits expressed in L(tk-) cells by whole-cell patch-clamp; in short: as §3
[8] = molecular target: T6, GABA-A receptor; alpha-2/beta-3/gamma-2 (Homo sapiens, UniProt P18507+P28472+P47869); test: In vitro displacement of [3H]Ro-151788 from human GABA-A receptor alpha-2-beta-3-gamma-2 subunits expressed in L(tk-) cells; in short: as §2
T6 sequence (P18507 whole entry): T2 sequence (P18507 whole entry)
T6 sequence (P28472 whole entry): T2 sequence (P28472 whole entry)
T6 sequence (P47869 whole entry): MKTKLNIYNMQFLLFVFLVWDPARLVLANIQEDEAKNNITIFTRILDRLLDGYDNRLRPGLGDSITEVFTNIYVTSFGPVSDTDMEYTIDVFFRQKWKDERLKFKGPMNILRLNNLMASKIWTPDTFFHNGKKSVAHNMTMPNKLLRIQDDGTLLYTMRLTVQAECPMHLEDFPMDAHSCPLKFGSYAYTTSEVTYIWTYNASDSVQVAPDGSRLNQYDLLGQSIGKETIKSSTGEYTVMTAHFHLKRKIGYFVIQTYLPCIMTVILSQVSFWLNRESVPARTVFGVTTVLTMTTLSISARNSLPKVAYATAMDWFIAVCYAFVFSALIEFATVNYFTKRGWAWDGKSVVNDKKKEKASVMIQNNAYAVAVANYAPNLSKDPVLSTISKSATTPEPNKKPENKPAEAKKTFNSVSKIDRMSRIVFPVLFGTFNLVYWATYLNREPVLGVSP

[9] = molecular target: T4, GABA-A receptor; alpha-1/beta-3/gamma-2 (Homo sapiens); test: Efficacy against human GABA-A receptor alpha-1-beta-3-gamma-2 subunits expressed in L(tk-) cells by whole-cell patch-clamp; in short: as §3
[10] = molecular target: T2, GABA-A receptor; alpha-3/beta-3/gamma-2; test: In vitro displacement of [3H]Ro-151788 from human GABA-A receptor alpha-3-beta-3-gamma-2 subunits expressed in L(tk-) cells; in short: as §2

| SMILES | Efficacy [1] | Ki [2] | Ki [3] | Efficacy [4] | Efficacy [5] | Efficacy [6] | Efficacy [7] | Ki [8] | Efficacy [9] | Ki [10] |
| --- | --- | --- | --- | --- | --- | --- | --- | --- | --- | --- |
| COc1ccc(-n2nc3c4c(ncc3c2O)CCCC4)cc1 | 55% | 0.61 nM | 0.31 nM | 15% | – | – | – | – | – | – |
| Oc1c2c(nn1-c1ccc(Cl)cc1)C1CCCC1N=C2 (centres undefined) | 51% | 1.12 nM | 0.44 nM | 19% | – | – | – | – | – | – |
| Oc1c2cnc3c(c2nn1-c1ccc(F)cc1)CCCC3 | 33% | 0.65 nM | 0.29 nM | -2% | – | – | – | – | – | – |
| Oc1c2c(nn1-c1ccc(Cl)cc1)C1CN(CC3CC3)CCC1N=C2 (centres undefined) | 123% | 7.45 nM | 0.45 nM | 111% | – | – | – | – | – | – |
| O=c1c2c[nH]c3c(c-2nn1-c1ccc(Cl)cc1)CCCC3 | 93% | 1.03 nM | 0.19 nM | 12% | 43% | 61% | 70% | 0.77 nM | 17% | – |
| Oc1c2cnc3c(c2nn1-c1ccc(OC2CC2)cc1)CCCC3 | 62% | – | 1.13 nM | 19% | – | – | 54% | – | -4.3% | 2.19 nM |
| Oc1c2c(nn1-c1ccc(Cl)cc1)C1CN(Cc3ccncc3)CCC1N=C2 (centres undefined) | 199% | 0.56 nM | 0.18 nM | 131% | – | – | – | – | – | – |
| Oc1c2cnc3c(c2nn1-c1ccccn1)CCCC3 | -7% | 1.14 nM | 0.57 nM | -39% | – | – | – | – | – | – |

Further molecules by falling Ki [3], results first:

| Efficacy [1] | Ki [2] | Ki [3] | Efficacy [4] | Efficacy [5] | Efficacy [6] | Efficacy [7] | Ki [8] | Efficacy [9] | Ki [10] | SMILES |
| --- | --- | --- | --- | --- | --- | --- | --- | --- | --- | --- |
| 35% | 4.7 nM | 7.33 nM | 14% | – | – | – | – | – | – | Oc1c2cnc3c(c2nn1-c1ccc(OC(F)(F)F)cc1)CCCC3 |
| 2.3% | 5.4 nM | 3.15 nM | 49% | – | – | – | – | – | – | O=C(Cc1cccnc1)N1CCC2N=Cc3c(nn(-c4ccc(Cl)cc4)c3O)C2C1 (centres undefined) |
| 32% | 6.4 nM | 1.55 nM | 11% | – | – | – | – | – | – | Oc1c2c(nn1-c1ccc(OC(F)F)cc1)C1COCCC1N=C2 (centres undefined) |
| 36% | 2.55 nM | 1.3 nM | 49% | – | – | – | – | – | – | Oc1c2cnc3c(c2nn1-c1ccc(OC2CCC2)cc1)CCCC3 |
| 87% | 4.27 nM | 1.06 nM | 23% | – | – | – | – | – | – | Oc1c2c(nn1-c1ccc(Cl)cc1)C1CCCCCC1N=C2 (centres undefined) |
| 56% | 2.25 nM | 1 nM | 21% | – | – | 34% | – | 2% | – | Oc1c2cnc3c(c2nn1-c1ccc(OC(F)F)cc1)CCCC3 |
| 25% | 0.89 nM | 0.38 nM | 9% | – | – | – | – | – | – | Oc1c2c(nn1-c1ccc(OC(F)F)cc1)C1CSCCC1N=C2 (centres undefined) |
